ChEMBL document CHEMBL1123478, “Synthesis and antineoplastic activity of bis[[[(alkylamino)carbonyl]oxy]methyl]-substituted 3-pyrrolines as prodrugs of tumor inhibitory pyrrole bis(carbamates)” (1986)
Several values for one entry are separate records, joined by “and”; a condition that tells them apart may be missing. Equal values may be shown once.

Columns and labels:
[1] = tested on: Mus musculus; test: Body weight difference the relation of the test animal to control animal weight was calculated at the 120 mg/kg doses; format: functional
Summary of the method: (§1)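 P388 leukemia ascitic fluid implanted intraperitoneally into CD2F1 mice. Dosing was intraperitoneal, starting 24 h after inoculation, once daily for five doses, as a suspension in saline and Tween 80 made fresh each day. Some compounds were given in Klucel (hydroxypropylcellulose) or in saline/Tween/alcohol instead. Acute toxicity was checked on day 5 and the study was evaluated on day 30.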

[2] = tested on: Mus musculus; test: Body weight difference the relation of the test animal to control animal weight was calculated at the 60 mg/kg doses; format: functional; summary of the method: as §1
[3] = tested on: P388; test: Compound was tested for antitumor activity against P388 lymphocytic leukemia at the dose 120 mg/kg; format: functional, Mus musculus; summary of the method: as §1
[4] = tested on: P388; test: Compound was tested for antitumor activity against P388 lymphocytic leukemia at the dose 60 mg/kg; format: functional, Mus musculus; summary of the method: as §1
[5] = tested on: Mus musculus; test: Body weight difference the relation of the test animal to control animal weight was calculated at the 240 mg/kg doses; format: functional; summary of the method: as §1
[6] = tested on: P388; test: Compound was tested for antitumor activity against P388 lymphocytic leukemia at the dose 240 mg/kg; format: functional, Mus musculus; summary of the method: as §1
[7] = tested on: Mus musculus; test: Tumor cell population at the end of treatment relative to its size at the beginning of the treatment was calculated at the 60 mg/kg doses; format: functional; summary of the method: as §1
[8] = tested on: Mus musculus; test: Tumor cell population at the end of treatment relative to its size at the beginning of the treatment was calculated at the 480 mg/kg doses; format: functional; summary of the method: as §1
[9] = tested on: Mus musculus; test: Body weight difference the relation of the test animal to control animal weight was calculated at the 480 mg/kg doses; format: functional; summary of the method: as §1
[10] = tested on: Mus musculus; test: Tumor cell population at the end of treatment relative to its size at the beginning of the treatment was calculated at the 120 mg/kg doses; format: functional; summary of the method: as §1
[11] = tested on: Mus musculus; test: Tumor cell population at the end of treatment relative to its size at the beginning of the treatment was calculated at the 240 mg/kg doses; format: functional; summary of the method: as §1
[12] = tested on: P388; test: Compound was tested for antitumor activity against P388 lymphocytic leukemia at the dose 480 mg/kg; format: functional, Mus musculus; summary of the method: as §1
[13] = Rate constants were calculated for the compound by linear regression analysis
[14] = tested on: P388; test: Compound was tested for antitumor activity against P388 lymphocytic leukemia at the dose 200 mg/kg; format: functional, Mus musculus; summary of the method: as §1
[15] = tested on: P388; test: Compound was tested for antitumor activity against P388 lymphocytic leukemia at the dose 400 mg/kg; format: functional, Mus musculus; summary of the method: as §1
[16] = tested on: Mus musculus; test: Body weight difference the relation of the test animal to control animal weight was calculated at the 100 mg/kg doses; format: functional; summary of the method: as §1
[17] = tested on: Mus musculus; test: Body weight difference the relation of the test animal to control animal weight was calculated at the 50 mg/kg doses; format: functional; summary of the method: as §1
[18] = tested on: Mus musculus; test: Body weight difference the relation of the test animal to control animal weight was calculated at the 400 mg/kg doses; format: functional; summary of the method: as §1
[19] = tested on: P388; test: Compound was tested for antitumor activity against P388 lymphocytic leukemia at the dose 50 mg/kg; format: functional, Mus musculus; summary of the method: as §1
[20] = tested on: Mus musculus; test: Body weight difference the relation of the test animal to control animal weight was calculated at the 200 mg/kg doses; format: functional; summary of the method: as §1
[21] = tested on: P388; test: Compound was tested for antitumor activity against P388 lymphocytic leukemia at the dose 100 mg/kg; format: functional, Mus musculus; summary of the method: as §1
[22] = tested on: P388; test: Compound was tested for antitumor activity against P388 lymphocytic leukemia at the dose 15 mg/kg; format: functional, Mus musculus; summary of the method: as §1
[23] = tested on: Mus musculus; test: Tumor cell population at the end of treatment relative to its size at the beginning of the treatment was calculated at the 15 mg/kg doses; format: functional; summary of the method: as §1
[24] = tested on: Mus musculus; test: Body weight difference the relation of the test animal to control animal weight was calculated at the 15 mg/kg doses; format: functional; summary of the method: as §1
[25] = tested on: P388; test: Compound was tested for antitumor activity against P388 lymphocytic leukemia at the dose 7.5 mg/kg; format: functional, Mus musculus; summary of the method: as §1
[26] = tested on: Mus musculus; test: Tumor cell population at the end of treatment relative to its size at the beginning of the treatment was calculated at the 7.5 mg/kg doses; format: functional; summary of the method: as §1
[27] = tested on: Mus musculus; test: Body weight difference the relation of the test animal to control animal weight was calculated at the 7.5 mg/kg doses; format: functional; summary of the method: as §1
[28] = tested on: Mus musculus; test: Tumor cell population at the end of treatment relative to its size at the beginning of the treatment was calculated at the 30 mg/kgd oses; format: functional; conditions: dose 30 mg/kg; summary of the method: as §1
[29] = tested on: P388; test: Compound was tested for antitumor activity against P388 lymphocytic leukemia at the dose 30 mg/kg; format: functional, Mus musculus; summary of the method: as §1
[30] = tested on: Mus musculus; test: Body weight difference the relation of the test animal to control animal weight was calculated at the 30 mg/kg doses; format: functional; summary of the method: as §1

CC(C)NC(=O)OCC1=C(COC(=O)NC(C)C)C(c2ccc(Cl)c(Cl)c2)N(C)C1 (centres undefined) gave a BDW [1] of -1.6 g, a BDW [2] of -1.3 g and a T/C [3] of 117%. It also gave a T/C [4] of 110%, a BDW [5] of -2.5 g and a T/C [6] of 119%.
With CC(C)NC(=O)OCc1cn(C)c(-c2ccc(Cl)c(Cl)c2)c1COC(=O)NC(C)C the KE [7] was -1.15, the KE [8] was 3.4 and the BDW [1] was -1.6 g. For the same compound, the BDW [2] was -0.8 g, the BDW [9] was -3.6 g and the KE [10] was -0.39. For the same compound, the T/C [3] was 133%, the T/C [4] was 117% and the BDW [5] was -2.7 g. It also gave a KE [11] of 2.43, a T/C [12] of 169% and a T/C [6] of 160%. It also gave a K' [13] of 0.00605 abs/time.
For COc1ccc(C2C(COC(=O)NC(C)C)=C(COC(=O)NC(C)C)CN2C)cc1 (centres undefined), the BDW ([1]; 120 mg/kg) was -1.9 g and -1.2 g, the T/C [3] was 110% and the T/C [4] was 158%.
For CC(C)NC(=O)OCC1=C(COC(=O)NC(C)C)C(c2ccc(F)cc2)N(C)C1 (centres undefined), the BDW [1] was -2.7 g, the BDW [2] was -0.2 g and the T/C [3] was 131%. For the same compound, the T/C [4] was 112%, the BDW [5] was -2.7 g and the T/C [6] was 137%.
Work on CC(C)NC(=O)OCC1=C(COC(=O)NC(C)C)C(C)(C)N(C)C1c1ccccc1 (centres undefined) yielded a T/C [14] of 108%, a T/C [15] of 107% and a BDW [16] of -0.3 g. For the same compound, the BDW [17] was 0.5 g, the BDW [18] was -2.3 g and the T/C [19] was 108%. The BDW [20] was -0.1 g and the T/C [21] was 113%.
With Cc1c(COC(=O)NC(C)C)c(COC(=O)NC(C)C)c(-c2ccccc2)n1C the K' [13] was 1.68 abs/time.
With CC(C)NC(=O)OCc1cn(C)c(-c2ccccc2)c1COC(=O)NC(C)C the T/C [22] was 148%, the BDW [1] was -4.6 g and the BDW [2] was -4 g. The KE [23] was -0.04, the BDW [24] was -0.1 g and the T/C [25] was 127%. The KE [26] was -0.04, the BDW [27] was 0.1 g and the KE [28] was -0.15. The T/C [29] was 100%, the BDW [30] was -2.3 g and the K' [13] was 0.0935 abs/time.
